Compound activity (PubChem)
Rev-erbA mod = modulates human Rev-erb alpha binding to DNA | P20393 | Rev-erbα–FITC-DNA binding, fluorescence polarization, 90 min | activity, % at 10 µM | hit rate 0.79% among 370,000 | AID 1259318;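 active = activity above about 14%, limit read from the data; passing the limit was not always enough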
Target sequence (P20393 whole entry, looked up): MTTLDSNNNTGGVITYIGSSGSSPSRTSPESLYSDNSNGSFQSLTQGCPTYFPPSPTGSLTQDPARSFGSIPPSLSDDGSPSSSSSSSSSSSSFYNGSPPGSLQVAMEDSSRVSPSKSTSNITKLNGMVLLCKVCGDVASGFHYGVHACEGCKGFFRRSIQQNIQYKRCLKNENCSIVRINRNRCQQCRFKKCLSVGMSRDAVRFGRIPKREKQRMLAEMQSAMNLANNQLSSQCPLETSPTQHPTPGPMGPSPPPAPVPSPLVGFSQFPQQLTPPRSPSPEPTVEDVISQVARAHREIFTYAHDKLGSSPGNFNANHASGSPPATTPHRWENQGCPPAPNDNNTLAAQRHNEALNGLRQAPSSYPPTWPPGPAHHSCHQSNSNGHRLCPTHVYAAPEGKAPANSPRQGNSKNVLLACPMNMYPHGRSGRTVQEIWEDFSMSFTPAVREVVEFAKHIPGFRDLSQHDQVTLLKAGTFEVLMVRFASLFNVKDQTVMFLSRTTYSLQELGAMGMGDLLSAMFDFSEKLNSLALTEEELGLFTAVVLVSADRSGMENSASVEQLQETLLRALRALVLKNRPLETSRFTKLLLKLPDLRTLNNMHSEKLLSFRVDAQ
T cruzi inh = T. cruzi replication inhibition | T. cruzi beta-gal in NIH3T3, luminescence, 90 h | inhibition, % (no concentration beside the values) | hit rate 1.4% among 300,000 | AID 1885;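 active = mean inhibition across valid replicates above about 55%, limit read from the data; inconclusive = mean below that limit but half or more replicates reach it; inactive = mean below it, under half of replicates reach it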;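 note: signal also drops with host cell toxicity which is not excluded here; higher percent means less beta-gal luminescence so fewer parasites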
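Assay system: NIH/3T3 fibroblasts plus reporter T. cruzi. Amount: NIH/3T3 cells, 5,000 per well. Buffer or medium: DMEM, 2% fetal bovine serum. Doses: compound pinned at 50 nL/well, DMSO. Schedule: ≥90 h infection period, 3 h prior cell attachment. Signal: luminescent β-galactosidase signal after 60 min lysis. Read-out: parasite load inhibition, %.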
PG9 Ab binder = small molecules binding HIV-1 gp120 antibody PG9. TR-FRET gp120-PG9 antibody binding. inhibition, % at 6.7 µM. hit rate 0.43% among 360,000. AID 624416; in the data active = inhibition above about 8.5%
MIN6 prolif = induces beta-cell replication in MIN6 cells; AID 2380; MIN6 cells proliferation, ATPlite luminescence, 48 h; cells starved in 0.2% serum; 100% = growth in 10% serum; proliferation, % at 10 µM; hit rate 0.29% among 330,000;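 active = compounds whose signal lies at least 3.5 SD above the mean of all wells on their plate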
H9c2 TAG inh = inhibitors of triacylglycerol accumulation; H9c2 cells, Nile Red lipid (TAG) fluorescence; cells loaded with 200 µM oleic acid; inhibition, % at 12.5 µM; hit rate 0.66% among 230,000;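 active = pattern-corrected inhibition of lipid staining of at least 50% with the nuclear-stain viability signal not falling by more than 50%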
hiPSC survival = increases survival of single human iPS cells. hiPSC single-cell survival, ATPlite luminescence; 100% = ROCK inhibitor wells, 0% = DMSO. survival enhancement, % at 20 µM. hit rate 0.044% among 360,000. AID 602274; in the data active = survival enhancement above about 18%;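 note: cells exposed to compounds for 16 hours before the ATP read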
Of the large screens only hits and unclear results are named; the others gave an inactive call. This is a sample that favours compounds with a hit; in the whole collection about 2.9% have one here.

Cc1cc(C)c2nc(-c3ccccn3)cc(C(=O)NCc3ccc(S(N)(=O)=O)cc3)c2c1	none (no result: H9c2 TAG inh)
O=C(Nc1cc(Cl)ccc1-n1cncn1)c1cc(S(=O)(=O)N2CCOCC2)ccc1F	none
CCCn1c(=O)c2c(nc3n2CCCN3Cc2ccccc2)n(C)c1=O	none (no result: H9c2 TAG inh)
CC1(c2nnnn2-c2ccc3c(c2)OCCO3)CCC(=O)N1Cc1ccc(F)cc1 (centres undefined)	none (no result: T cruzi inh, MIN6 prolif, H9c2 TAG inh)
O=[N+]([O-])C(=C1SCCS1)C(=C(Cl)Cl)N1CCCCC1	none
Cn1nc([N+](=O)[O-])nc1Oc1ccccc1F	T cruzi inh 74.1
CN(C)CCn1c(=O)n(Cc2ccccc2)c(=O)c2c3c(sc21)CCCCC3	T cruzi inh 59.3 (no result: H9c2 TAG inh)
CCOC(=O)c1sc(=NC(=O)c2ccc(C)c(C)c2)n(C)c1C	none (no result: H9c2 TAG inh)
COc1cc(OC)cc(C(=O)Nc2ccc(-c3nc4ccccc4o3)cc2)c1	T cruzi inh 60
Cc1[nH]c2ccccc2c1SCc1nnc(SCc2ccc(Cl)cc2)n1C	T cruzi inh 59
Cc1cccc(N(C(=O)C(F)(F)F)C(C(=O)NC2CCCCC2)c2cccs2)c1 (centres undefined)	T cruzi inh 59 (no result: H9c2 TAG inh)
Cc1ccc(C(=O)/C=C/Nc2ccc(S(=O)(=O)Nc3cc(C)nc(C)n3)cc2)cc1	none
Cc1cccc(NC(=O)c2ccc([N+](=O)[O-])s2)c1C	T cruzi inh 65.9
N=c1c(-c2nc3ccccc3[nH]2)cc(C(=O)c2cccs2)nn1-c1ccccc1	T cruzi inh 72 (no result: Rev-erbA mod, PG9 Ab binder)
Nc1nc2c(C(=O)N3CCCC3)nnn2c2ccccc12	none (no result: T cruzi inh, MIN6 prolif, H9c2 TAG inh, hiPSC survival)
O=C1C(Cl)=C(NC(=O)c2ccccc2)C(=O)C(Cl)=C1NC(=O)c1ccccc1	T cruzi inh 68.1 (no result: H9c2 TAG inh)
NNc1nnc2c3cc(F)ccc3n(Cc3ccccc3)c2n1	none
Fc1ccc(-c2cc3nc(-c4ccccc4)cc(N4CCN(CCN5CCOCC5)CC4)n3n2)cc1	T cruzi inh 55 (no result: MIN6 prolif, H9c2 TAG inh)
Cc1cccc(C)c1NC(=O)NC1(C(=O)N2CCCCC2)CCCCC1	none (no result: H9c2 TAG inh)
Nc1ccc(N2CCCCC2)cc1N1CCCCC1	T cruzi inh 62
O=C(NCCCn1ccnc1)c1sc2cccc(F)c2c1Cl	T cruzi inh 64 (no result: H9c2 TAG inh)
COC(=O)c1cnc(N2CCCN(S(=O)(=O)c3ccccc3)CC2)nc1C(F)(F)F	none
CC1(C)N=C(N)N=C(N)N1c1cccc(CC(=O)Nc2ccccc2)c1	none (no result: T cruzi inh, MIN6 prolif)
CCCCCc1cc(=O)oc2c(C(CCN3CCCCC3)c3ccc4c(c3)OCO4)c(OC)cc(OC)c12 (centres undefined)	H9c2 TAG inh 106
CC1CN(c2nc3ccccc3nc2C(C#N)C(=O)OC2CCCCC2)CC(C)O1 (centres undefined)	T cruzi inh 63 (no result: H9c2 TAG inh)
O=C(COCc1ccccc1)N1CCC(Oc2cccnc2)CC1	none (no result: T cruzi inh, PG9 Ab binder, MIN6 prolif, H9c2 TAG inh, hiPSC survival)
Cc1ccc(C)c(N2CCN(C(=O)c3ccc(Cn4c(=O)[nH]c5ccccc5c4=O)cc3)CC2)c1	T cruzi inh 65.0
COc1ccc(C(=O)C(C)C(C)=O)c(OCc2ccccc2)c1OC (centres undefined)	none (no result: T cruzi inh, MIN6 prolif)
Cc1onc(-c2c(Cl)cccc2Cl)c1C(=O)N1C=CC(C(F)(F)F)=NCC1	none (no result: H9c2 TAG inh)
COc1ccc2[nH]c3c(C)c4ccncc4c(C)c3c2c1	T cruzi inh 58 (no result: H9c2 TAG inh)
COc1ccc(OC)c(C2C(C(=O)c3cc4ccccc4o3)=C(O)C(=O)N2c2cc(C)on2)c1 (centres undefined)	none
O=[N+]([O-])c1ccc(CN2CCN(c3ccc(Cl)cc3)CC2)o1	T cruzi inh 59
Cc1cc(C)nc(Sc2ncnc3c2oc2ccccc23)n1	none (no result: H9c2 TAG inh)
Cc1c(C)n(Cc2ccccc2)c2ccc(C(=O)OCCCN(C)C)cc12	T cruzi inh 61 (no result: H9c2 TAG inh)
CC1C/C(=C/c2ccccn2)C(=O)/C(=C/c2ccccn2)C1 (centres undefined)	T cruzi inh 58 (no result: Rev-erbA mod, PG9 Ab binder)
COc1ccccc1C(C[N+](=O)[O-])c1c(N)n(C)c(=O)n(C)c1=O (centres undefined)	H9c2 TAG inh 52.5
C=C(C(=O)c1ccccc1)C(C(=C)C(=O)c1ccccc1)c1ccc(OC)cc1	T cruzi inh 55
CC(C)c1ccc(NC(=O)C2=CC=CN3CCS(=O)(=O)N=C23)cc1	none (no result: T cruzi inh)
O=C(Cn1c(-c2ccccc2)c[n+]2ccsc12)c1ccc([N+](=O)[O-])cc1	T cruzi inh 75 (no result: H9c2 TAG inh)
Cc1ccc(-n2c(=O)c3c4c(sc3n3c(=S)[nH]nc23)CCC4)cc1	none
Cc1cc(C(F)F)nn1CC(=O)NC1CCCC1	none
Cc1ccc(C(=O)OCC(=O)N2CCOCC2)cc1	none (no result: H9c2 TAG inh)
CN(c1ccccc1)c1nc(N)c([N+](=O)[O-])c(Nc2ccccc2)n1	none (no result: H9c2 TAG inh)
COc1cccc(-c2cc(C(=O)Nc3cccnc3Cl)no2)c1	none (no result: H9c2 TAG inh)
COc1ccc(-n2c(CCc3ccccc3)nnc2SCC(=O)c2ccc(Cl)cc2)cc1	none (no result: H9c2 TAG inh)
Nc1nonc1-n1nnc(C(=O)N/N=C/c2cc(Cl)ccc2O)c1CN1CCCCCC1	T cruzi inh 56 (no result: H9c2 TAG inh)
COc1ccc(Cl)cc1C(Nc1cccnc1)c1ccc2cccnc2c1O (centres undefined)	T cruzi inh 72
CCc1cccc(CC)c1NC(=O)C[n+]1cccc(C(N)=O)c1	none
NC(=S)N/N=C/c1ccc(-c2cc(Cl)c(Cl)cc2Cl)o1	T cruzi inh 64
CC(C)(CNc1ccc(S(=O)(=O)C(F)(F)F)cc1[N+](=O)[O-])N1CCOCC1	T cruzi inh 55
Oc1c(N=Nc2ccccn2)ccc2ccccc12	T cruzi inh 72.6, H9c2 TAG inh 70.5
O=[N+]([O-])C(/C=C(\Cl)[N+](=O)[O-])=C(N1CCCCC1)N1CCCCC1	T cruzi inh 61
O=C(NCCC1=CCCCC1)c1ccc2c(c1)N(Cc1ccccc1)C(=O)CS2	T cruzi inh 56 (no result: H9c2 TAG inh)
CCCc1cc(=O)[nH]c(SCC(=O)N(CCC#N)c2ccc3c(c2)OCCO3)n1	none (no result: T cruzi inh)
Cc1ccc(-c2c(NC(=O)Nc3ccccc3)nc3ncccn23)cc1	none (no result: T cruzi inh, PG9 Ab binder, MIN6 prolif, H9c2 TAG inh, hiPSC survival)
CN(Cc1ccc(Br)cc1)CC(O)COc1cccc(Br)c1 (centres undefined)	none (no result: H9c2 TAG inh)
CC(C)(C)NC(=O)C(=O)N/N=C/c1ccc(F)cc1	none (no result: H9c2 TAG inh)
CC(=O)c1cccc(OCC(O)CNCCc2ccc(Cl)cc2)c1 (centres undefined)	none (no result: H9c2 TAG inh)
CC(NC(=O)c1cc(-c2ccncc2)nc2ccc(Cl)cc12)C1CCCO1 (centres undefined)	none
CCn1c(/C=C/N(C)c2ccccc2)[n+](CC)c2ccc(Cl)cc21	T cruzi inh 77 (no result: H9c2 TAG inh)
Cc1c(C)n(CCCN(C)C)c2ncnc(Nc3ccc(F)cc3)c12	T cruzi inh 61 (no result: H9c2 TAG inh)
O=C(COc1ccccc1)NCC1COc2ccccc2O1 (centres undefined)	none (no result: H9c2 TAG inh)
CCCCn1c(N)c(N(CC)C(=O)c2cccc(OCc3ccccc3)c2)c(=O)[nH]c1=O	none (no result: T cruzi inh)
O=C(CCN1CCOCC1)c1ccc(Cl)cc1	T cruzi inh 75
